Format in all cases: tissue-based
Series [1] concerns the target T1, Amine oxidase [flavin-containing] A (Rattus norvegicus, UniProt P21396).
T1 sequence (P21396 whole entry): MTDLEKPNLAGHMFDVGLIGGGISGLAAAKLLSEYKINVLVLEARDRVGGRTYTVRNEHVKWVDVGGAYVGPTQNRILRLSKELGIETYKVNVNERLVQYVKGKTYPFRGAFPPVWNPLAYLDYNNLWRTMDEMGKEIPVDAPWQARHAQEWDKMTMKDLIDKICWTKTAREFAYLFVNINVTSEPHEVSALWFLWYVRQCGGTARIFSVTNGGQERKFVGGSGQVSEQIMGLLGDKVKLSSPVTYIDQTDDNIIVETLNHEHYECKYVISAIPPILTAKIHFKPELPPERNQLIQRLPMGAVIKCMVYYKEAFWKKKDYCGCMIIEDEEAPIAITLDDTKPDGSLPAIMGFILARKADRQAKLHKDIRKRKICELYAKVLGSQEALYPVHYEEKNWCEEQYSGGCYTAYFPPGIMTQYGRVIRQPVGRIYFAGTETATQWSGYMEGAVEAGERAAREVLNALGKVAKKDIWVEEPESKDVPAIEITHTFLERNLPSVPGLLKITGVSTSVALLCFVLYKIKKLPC
The series can be described thus: Reversible inhibition of MAOA in rat liver homogenate assessed as recovery of enzyme activity at 1 to 1000 uM up to 24 hrs by dialysis. A digest of the protocol: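 Rat liver MAO was incubated with compound (1–1000 µM, DMSO ≤1%) at 37 °C for 0–60 min. It was then dialysed for 24 h at 37 °C against potassium phosphate buffer, pH 7.6. Recovered activity was measured by the Holt coupled assay using p-tyramine, with absorbance read at 498 nm.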

The target of series [2] is T1, Amine oxidase [flavin-containing] A. Nature of the series: Competitive inhibition of MAOA in rat liver homogenate after 60 mins by Lineweaver-Burke plot analysis. To be noted: read-out: Kic.
Series [3] concerns the target T2, Amine oxidase [flavin-containing] B (Rattus norvegicus, UniProt P19643).
T2 sequence (P19643 whole entry): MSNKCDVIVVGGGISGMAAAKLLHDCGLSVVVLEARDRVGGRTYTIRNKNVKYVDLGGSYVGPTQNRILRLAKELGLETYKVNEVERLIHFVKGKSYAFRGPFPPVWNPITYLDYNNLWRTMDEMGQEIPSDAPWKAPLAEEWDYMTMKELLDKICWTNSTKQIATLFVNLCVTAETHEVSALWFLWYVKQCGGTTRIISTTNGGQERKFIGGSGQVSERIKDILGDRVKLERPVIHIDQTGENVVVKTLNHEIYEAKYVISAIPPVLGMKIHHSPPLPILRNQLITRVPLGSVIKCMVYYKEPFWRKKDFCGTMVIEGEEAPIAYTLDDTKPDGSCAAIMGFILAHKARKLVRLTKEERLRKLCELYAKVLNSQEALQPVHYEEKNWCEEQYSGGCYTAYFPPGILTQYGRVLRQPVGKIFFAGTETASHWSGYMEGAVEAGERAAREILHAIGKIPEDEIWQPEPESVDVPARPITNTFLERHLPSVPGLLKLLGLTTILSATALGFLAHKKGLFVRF
Nature of the series: Competitive inhibition of MAOB in rat liver homogenate after 60 mins by Lineweaver-Burke plot analysis. As to conditions: read-out: Kic; call rule not given here.

Structures are written as SMILES.

In the case of `COc1ccc(NC(=S)N2N=C(c3ccc(O)cc3)CC2c2ccco2)cc1` (configuration not stated), the outcome in series [1] was Active. Further, the results for the Ki in series [2] and in series [3] were 0.95 µM and 1060 µM, respectively.
Turning to `Cc1ccc(NC(=S)N2N=C(c3ccc(O)cc3)CC2c2ccco2)cc1` (configuration not stated), the outcome in series [1] was Active. The figures for the Ki in series [2] and in series [3] were 0.48 µM and 5010 µM, respectively.
In the case of `COc1ccccc1NC(=S)N1N=C(c2ccc(O)cc2)CC1c1ccco1` (configuration not stated), the outcome in series [1] was Active. The Ki in series [2] was 0.755 µM; in series [3], 174 µM.
On the same counts, the results for `COc1ccccc1NC(=S)N1N=C(c2ccc(O)cc2)CC1c1cccs1` (configuration not stated) are “Active”, 0.301 µM and 44 µM.
`Oc1ccc(C2=NN(C(=S)Nc3ccccc3)C(c3ccco3)C2)cc1` (configuration not stated): the result in series [1] was Active. The Ki was 0.701 µM in series [2] and 778 µM in series [3].
On to `Cc1ccccc1NC(=S)N1N=C(c2ccc(O)cc2)CC1c1cccs1` (configuration not stated), for which the result in series [1] was Active. Further, the values for the Ki in series [2] and in series [3] were 0.281 µM and 70.2 µM, respectively.
For the compound `Cc1cccc(NC(=S)N2N=C(c3ccc(O)cc3)CC2c2cccs2)c1` (configuration not stated), in series [1], the result was Active. Moreover, the Ki came out at 0.15 µM in series [2] and 2210 µM in series [3].
For `Cc1cccc(NC(=S)N2N=C(c3ccc(O)cc3)CC2c2ccco2)c1` (configuration not stated), in that order: “Active”, 0.591 µM and 580 µM.
Turning to `COc1ccc(NC(=S)N2N=C(c3ccc(O)cc3)CC2c2cccs2)cc1` (configuration not stated), the result in series [1] was Active. For the same compound, the Ki in series [2] is 0.501 µM; in series [3] it was 7150 µM.
For `Cc1ccc(NC(=S)N2N=C(c3ccc(O)cc3)CC2c2cccs2)cc1` (configuration not stated), in series [1], the result was Active. Also, the Ki in series [2] amounted to 0.351 µM; in series [3], 71.5 µM.
For `Cc1ccccc1NC(=S)N1N=C(c2ccc(O)cc2)CC1c1ccco1` (configuration not stated), in that order: “Active”, 0.231 µM and 28.8 µM.
For the compound `COc1cccc(NC(=S)N2N=C(c3ccc(O)cc3)CC2c2ccco2)c1` (configuration not stated), in series [1], the result was Active. For the same compound, the Ki in series [2] came to 0.176 µM; in series [3], 460 µM.
Take `Oc1ccc(C2=NN(C(=S)Nc3ccccc3)C(c3cccs3)C2)cc1` (configuration not stated): the outcome in series [1] was Active. Also, the Ki is 0.48 µM in series [2] and 47 µM in series [3].
For the compound `COc1cccc(NC(=S)N2N=C(c3ccc(O)cc3)CC2c2cccs2)c1` (configuration not stated), in series [1], the outcome was Active. Further, the Ki in series [2] turned out to be 0.181 µM; in series [3], 1100 µM.

The record behind these values is ChEMBL document CHEMBL1157576, “Development of selective and reversible pyrazoline based MAO-A inhibitors: Synthesis, biological evaluation and docking studies” (Bioorg Med Chem, 2010).
